The source made the active and inactive calls. The calls are words filed in the database; no cut-off is given here.
Legend:
MCF7 = test: Antiproliferative activity against human MCF7 cells assessed as reduction in cell viability after 48 hrs by MTT assay; type: functional, cell-based; conditions: MCF7, 48 h
In short: (§1)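 MCF-7, K562, A549 and HT-29 lines were seeded in 96-well plates and kept overnight at 37 °C, 5% CO2, 95% humidity. They were then exposed to six concentrations (100 to 2.5) for 48 h. After PBS washes, MTT was added for 4 h at 37 °C and formazan was dissolved in DMSO. Absorbance was read at 570 nm. Survival is mean OD of treated wells over the negative control, and IC50 was derived from that.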

A549 = test: Antiproliferative activity against human A549 cells assessed as reduction in cell viability after 48 hrs by MTT assay; type: functional, cell-based; conditions: A549, 48 h; in short: as §1
[1] = target: Vascular endothelial growth factor receptor 2 (Homo sapiens, UniProt P35968); test: Inhibition of human VEGFR2 in HUVEC cells assessed as reduction in VEGFR2 phosphorylation incubated for 30 mins by anti-phospho VEGF Tyr 1175 antibody based assay; type: cell-based
Vascular endothelial growth factor receptor 2, sequence (P35968 whole entry): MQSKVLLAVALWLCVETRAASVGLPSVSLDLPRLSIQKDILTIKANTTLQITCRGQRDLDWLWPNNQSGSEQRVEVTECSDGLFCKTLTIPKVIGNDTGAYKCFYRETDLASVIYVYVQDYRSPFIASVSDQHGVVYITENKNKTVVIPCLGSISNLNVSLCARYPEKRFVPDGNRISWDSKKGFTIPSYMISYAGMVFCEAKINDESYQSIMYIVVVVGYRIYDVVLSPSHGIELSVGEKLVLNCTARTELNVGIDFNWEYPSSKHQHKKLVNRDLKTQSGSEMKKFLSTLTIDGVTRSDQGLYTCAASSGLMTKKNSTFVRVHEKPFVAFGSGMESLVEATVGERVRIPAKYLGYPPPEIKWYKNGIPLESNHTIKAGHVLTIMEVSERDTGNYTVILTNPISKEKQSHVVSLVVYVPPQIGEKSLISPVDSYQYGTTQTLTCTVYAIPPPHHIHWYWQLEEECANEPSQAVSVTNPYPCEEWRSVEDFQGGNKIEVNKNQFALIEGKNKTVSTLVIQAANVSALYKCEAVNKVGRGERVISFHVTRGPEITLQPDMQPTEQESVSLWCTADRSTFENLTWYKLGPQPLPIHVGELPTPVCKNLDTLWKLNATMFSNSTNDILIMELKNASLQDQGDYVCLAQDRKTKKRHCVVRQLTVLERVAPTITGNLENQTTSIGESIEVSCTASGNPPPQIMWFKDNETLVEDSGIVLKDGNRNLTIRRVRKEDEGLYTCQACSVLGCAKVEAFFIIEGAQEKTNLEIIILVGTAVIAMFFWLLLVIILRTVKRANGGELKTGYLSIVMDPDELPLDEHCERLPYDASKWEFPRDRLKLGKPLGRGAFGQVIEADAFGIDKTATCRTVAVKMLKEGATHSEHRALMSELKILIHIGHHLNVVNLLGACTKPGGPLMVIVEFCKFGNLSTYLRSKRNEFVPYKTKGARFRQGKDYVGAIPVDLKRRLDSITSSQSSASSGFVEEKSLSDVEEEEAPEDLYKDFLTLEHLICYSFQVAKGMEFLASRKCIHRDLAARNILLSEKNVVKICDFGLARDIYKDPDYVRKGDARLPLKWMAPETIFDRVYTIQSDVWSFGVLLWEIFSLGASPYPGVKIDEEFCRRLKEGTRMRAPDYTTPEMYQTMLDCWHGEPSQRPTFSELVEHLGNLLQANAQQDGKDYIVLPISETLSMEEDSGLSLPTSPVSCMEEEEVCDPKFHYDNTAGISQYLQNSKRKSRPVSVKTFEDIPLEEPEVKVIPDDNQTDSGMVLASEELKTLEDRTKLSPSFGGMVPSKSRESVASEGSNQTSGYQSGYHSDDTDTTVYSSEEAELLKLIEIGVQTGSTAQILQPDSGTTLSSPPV
In short: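 HUVECs were seeded at 4000–5000 per well in DMEM with 10% FCS for 12 h, then held 24 h in serum. Compound (10 µM) was added with serum for 30 min at 37 °C. Cells were fixed in 4% formaldehyde and probed with anti-phospho-VEGFR Tyr1175 (1:1000), then an HRP secondary (1:5000). TMB signal was stopped with 2N H2SO4 and read at 450 nm. Percent inhibition is normalized to control.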

Gallus gallus = organism: Gallus gallus; test: Inhibition of angiogenesis in chicken chorioallantoic membrane assessed as reduction in number of branching capillaries at 1 to 10 ug/ul after 12 days in presence of human VEGF by stereomicroscopic analysis; conditions: Embryo, dose 1-10 µg/microl, time 12.0 day
HT-29 = test: Antiproliferative activity against human HT-29 cells assessed as reduction in cell viability after 48 hrs by MTT assay; type: functional, cell-based; conditions: HT-29, 48 h; in short: as §1
K562 = test: Antiproliferative activity against human K562 cells assessed as reduction in cell viability after 48 hrs by MTT assay; type: functional, cell-based; conditions: K562, 48 h; in short: as §1

O=C1NC(=O)/C(=C\c2ccc(OCC(=O)N3N=C(c4ccc(F)cc4)CC3c3ccco3)cc2)S1 (stereo unspecified)
IC50 (MCF7): 28.4 µM
IC50 (A549): 19.5 µM
IC50 [1]: 5 µM
inhibition (Gallus gallus): Active
IC50 (HT-29): 18.8 µM
IC50 (K562): 46.3 µM

From ChEMBL document CHEMBL5120742, “Multi-target weapons: diaryl-pyrazoline thiazolidinediones simultaneously targeting VEGFR-2 and HDAC cancer hallmarks” (RSC Med Chem, 2021)
